From ChEMBL document CHEMBL1781933, “Neurosteroid analogues. 16. A new explanation for the lack of anesthetic effects of δ(16)-alphaxalone and identification of a δ(17(20)) analogue with potent anesthetic activity” (J Med Chem, 2011)
Calls of active or inactive are those of the source. The calls are words filed in the database; no cut-off is given here.

How the values were obtained:
[1] = test system: Xenopus laevis; test: Anesthetic effect on Xenopus laevis tadpole assessed as loss of swimming reflex at 10 uM; format: functional, organism-based
[2] = test system: Xenopus laevis; test: Anesthetic effect on Xenopus laevis tadpole assessed as loss of righting reflex; format: functional, organism-based
Procedure, shortened: (§1)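 Xenopus tadpoles were exposed to steroid at five or more concentrations, with 10 or more animals per concentration. Loss of righting or swimming reflex was scored. EC50 and Hill coefficient were fitted from the dose–response curves; mean ± SEM.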

[3] = test system: Xenopus laevis; test: Anesthetic effect on Xenopus laevis tadpole assessed as loss of swimming reflex at 3 uM; format: functional, organism-based
[4] = test system: Oocyte; test: Activity at rat GABA-A receptor alpha1beta2gamma2L expressed in Xenopus oocytes assessed as potentiation of GABA-induced chloride current at 0.1 uM by electrophysiological Method relative to control; format: cell-based
Procedure, shortened: (§2)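 Oocytes expressing rat α1β2γ2L GABA-A receptors were recorded whole-cell. Compound at 0.1, 1 or 10 µM was co-applied with 2 µM GABA. Response is the current ratio with/without compound. At least four different oocytes per concentration; mean ± SEM.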

[5] = test system: Oocyte; test: Activity at rat GABA-A receptor alpha1beta2gamma2L expressed in Xenopus oocytes assessed as potentiation of GABA-induced chloride current at 1 uM by electrophysiological Method relative to control; format: cell-based; procedure, shortened: as §2
[6] = test system: Oocyte; test: Activity at rat GABA-A receptor alpha1beta2gamma2L expressed in Xenopus oocytes assessed as increase in chloride current at 10 uM by electrophysiological Method relative to GABA; format: cell-based
Procedure, shortened: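 Direct gating measured without GABA. Current evoked by 10 µM steroid applied alone to oocytes expressing rat α1β2γ2L GABA-A receptors, expressed as a ratio to the current evoked by 2 µM GABA. Whole-cell recording. At least four oocytes per compound; mean ± SEM.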

[7] = test system: Oocyte; test: Activity at rat GABA-A receptor alpha1beta2gamma2L expressed in Xenopus oocytes assessed as potentiation of GABA-induced chloride current at 10 uM by electrophysiological Method relative to control; format: cell-based; procedure, shortened: as §2
[8] = test system: Xenopus laevis; test: Anesthetic effect on Xenopus laevis tadpole assessed as loss of swimming reflex at 30 uM; format: functional, organism-based
[9] = test system: Xenopus laevis; test: Anesthetic effect on Xenopus laevis tadpole assessed as loss of swimming reflex; format: functional, organism-based; procedure, shortened: as §1
[10] = test system: Mus musculus; test: Anesthetic effect in mouse assessed as duration of loss of righting reflex at 16 mg/kg, iv; format: functional
[11] = test system: Mus musculus; test: Anesthetic effect in mouse assessed as duration of loss of righting reflex at 8 mg/kg, iv; format: functional
[12] = test system: Mus musculus; test: Anesthetic effect in mouse assessed as immediate loss of righting reflex at 16 mg/kg, iv; format: functional, organism-based; parameters: dose 16 mg/kg
[13] = test system: Mus musculus; test: Anesthetic effect in mouse assessed as loss of righting reflex at 8 mg/kg, iv; format: functional, organism-based; parameters: dose 8 mg/kg
[14] = test system: Mus musculus; test: Anesthetic effect in mouse assessed as time taken for recovery of righting effect and walking at 16 mg/kg, iv; format: functional

SMILES | Activity [1] | EC50 [2] [µM] | Activity [3] | fold change (FC) [4] | fold change (FC) [5] | fold change (FC) [6] | fold change (FC) [7] | Activity [8] | EC50 [9] [µM] | Time [10] [min] | Time [11] [min] | Activity [12] | Activity [13] | Time [14] [min]
C[C@]12CC[C@@H](O)C[C@@H]1CC[C@H]1[C@@H]3CC[C@H](C=O)[C@@]3(C)CC(=O)[C@@H]12 | inactive | 3.98 | Active |  |  |  |  |  |  |  |  |  |  | 
C[C@]12CC[C@@H](O)C[C@@H]1CC[C@H]1[C@@H]3CC[C@H](CC#N)[C@@]3(C)CC(=O)[C@@H]12 | inactive | 3.58 | Active | 0.91 | 1.13 | 0.01 | 4.67 |  |  |  |  |  |  | 
C[C@]12CC[C@@H](O)C[C@@H]1CC[C@@H]1[C@@H]2C(=O)C[C@]2(C)/C(=C/C#N)CC[C@@H]12 | Active | 9.15 |  |  |  |  |  | inactive | 17.3 |  |  |  |  | 
C/C(C#N)=C1/CC[C@H]2[C@@H]3CC[C@H]4C[C@H](O)CC[C@]4(C)[C@H]3C(=O)C[C@]12C | inactive | 2.09 | Active | 0.9 | 0.86 | 0.05 | 1.53 |  | 10 |  |  |  |  | 
C/C(C#N)=C1\CC[C@H]2[C@@H]3CC[C@H]4C[C@H](O)CC[C@]4(C)[C@H]3C(=O)C[C@]12C | inactive | 2.71 | Active | 0.9 | 1.52 | 0.04 | 5.02 |  | 5.48 |  |  |  |  | 
C[C@]12CC[C@@H](O)C[C@@H]1CC[C@@H]1[C@@H]2C(=O)C[C@]2(C)/C(=C\C#N)CC[C@@H]12 | inactive |  | Active |  |  |  |  |  | 5.48 | 4 | 1.5 |  |  | 
C[C@]12CC[C@@H](O)C[C@@H]1CC[C@@H]1[C@@H]2C(=O)C[C@]2(C)C(C=O)=CC[C@@H]12 | inactive | 3.22 | Active |  |  |  |  |  |  |  |  |  |  | 
CC(=O)[C@H]1CC[C@H]2[C@@H]3CC[C@H]4C[C@H](O)CC[C@]4(C)[C@H]3C(=O)C[C@]12C [ALFAXALONE] |  |  |  |  |  |  |  |  |  | 4 |  | Active | inactive | 1
